Results on 20 compounds are retold here after ChEMBL document CHEMBL4699501, “Dihydrodibenzothiepine: Promising hydrophobic pharmacophore in the influenza cap-dependent endonuclease inhibitor” (Bioorg Med Chem Lett, 2020).

The structures appear in SMILES notation.

In general, IC50 refers to the midpoint of a concentration-inhibition curve. Read a low IC50 as inhibition by little substance. As usually defined, the EC50 is the concentration needed to bring the measured effect to its halfway point. What is called clearance is a measure of how efficiently the substance is removed, as volume per time. High values mean a high capacity for elimination, low ones a low capacity for elimination. A word on the fraction unbound: it is the share of the substance not bound to proteins or other matrix. Low values mean extensive binding, high ones weak binding.

Tested on in one data set: not listed separately
The experiment in a line: Inhibition of Influenza virus Cap-dependent endonuclease. Also on record: species or system Influenza A virus.
Conditions: not given
`C[C@@H](N1CN([C@@H]2c3ccccc3SCc3c(Cl)cccc32)n2ccc(=O)c(O)c2C1=O)C(F)(F)F` gave a half-maximal inhibitory concentration (IC50) of 30 nM.
Same read-out and setting: with `CC(C)N1CN(C(c2ccccc2)c2ccc(Cl)cc2)n2ccc(=O)c(O)c2C1=O` (stereo not drawn) the figure was 291 nM; with `Cc1ccccc1C(c1ccccc1)N1CN(C(C)C)C(=O)c2c(O)c(=O)ccn21` (stereo not drawn), 142 nM.
Compound `Cc1ccc(C(c2ccc(C)cc2)N2CN(C(C)C)C(=O)c3c(O)c(=O)ccn32)cc1` yielded an IC50 of 394 nM.
Same read-out and setting: the same measure for `C[C@@H](N1CN([C@H]2c3ccc(Cl)cc3CSc3ccccc32)n2ccc(=O)c(O)c2C1=O)C(F)(F)F`: 6.99 nM; for `C[C@@H](N1CN([C@@H]2c3ccccc3SCc3c(F)cccc32)n2ccc(=O)c(O)c2C1=O)C(F)(F)F`: 12.5 nM.
`[2H]C([2H])([2H])C([2H])(N1CN(C2c3ccccc3CSc3ccccc32)n2ccc(=O)c(O)c2C1=O)C([2H])([2H])[2H]` (stereo not drawn) returned an IC50 of 43.4 nM.
The compound `C[C@@H](N1CN([C@H]2c3cc(F)ccc3CSc3ccccc32)n2ccc(=O)c(O)c2C1=O)C(F)(F)F` displayed an IC50 of 44.3 nM.
Still for that read-out and setting: with `C[C@@H](N1CN([C@H]2c3ccccc3SCc3cccc(Cl)c32)n2ccc(=O)c(O)c2C1=O)C(F)(F)F` the figure was 9.95 nM.

The subject of a further data set is Influenza A virus. Description: Antiviral activity against Influenza A virus (A/WSN/1933(H1N1)) infected in […] MDBK cells assessed as cell protection incubated for 72 hrs. The format is functional, organism-based.
Conditions: not given
In a few lines:
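Madin-Darby bovine kidney cells were infected with A/WSN/33 at 50 TCID50/well and incubated with compound at 37 °C in a CO2 incubator for 72 hr.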
As to `C[C@@H](N1CN([C@@H]2c3ccccc3CSc3ccccc32)n2ccc(=O)c(O)c2C1=O)C(F)(F)F`, the EC50 is 131 nM.
On the same count and under the same terms, the same measure for `C[C@@H](N1CN([C@H]2c3ccccc3CSc3ccc(F)cc32)n2ccc(=O)c(O)c2C1=O)C(F)(F)F`: 8.16 nM; for `C[C@H](N1CN([C@@H]2c3ccccc3CSc3ccccc32)n2ccc(=O)c(O)c2C1=O)C(F)(F)F`: 21.7 nM; for `CC(C)N1CN(C2c3ccccc3CSc3ccccc32)n2ccc(=O)c(O)c2C1=O` (racemic): 16.9 nM.
As to `C[C@H](N1CN([C@H]2c3ccccc3CSc3ccccc32)n2ccc(=O)c(O)c2C1=O)C(F)(F)F`, the EC50 turned out to be 18.6 nM.
On the same count and under the same terms, the same measure for `C[C@@H](N1CN([C@H]2c3ccccc3CSc3c(F)cccc32)n2ccc(=O)c(O)c2C1=O)C(F)(F)F`: 3.41 nM; for `C[C@@H](N1CN([C@@H]2c3ccccc3SCc3c(Cl)cccc32)n2ccc(=O)c(O)c2C1=O)C(F)(F)F`: 3.04 nM; for `C[C@@H](N1CN([C@H]2c3ccccc3CSc3cc(F)ccc32)n2ccc(=O)c(O)c2C1=O)C(F)(F)F`: 14.3 nM.
The same measure, in the same setting: the same measure for `CC(C)N1CN(C(c2ccccc2)c2ccc(Cl)cc2)n2ccc(=O)c(O)c2C1=O` (stereo not drawn): 94 nM.
The same measure, in the same setting: the same measure for `C[C@@H](N1CN([C@H]2c3ccccc3CSc3ccccc32)n2ccc(=O)c(O)c2C1=O)C(F)(F)F`: 4.69 nM.
In the case of `CC(C)N1CN(C2c3ccccc3COc3ccccc32)n2ccc(=O)c(O)c2C1=O` (stereo not drawn), the EC50 turned out to be 71 nM.
The same measure, in the same setting: the same measure for `Cc1ccccc1C(c1ccccc1)N1CN(C(C)C)C(=O)c2c(O)c(=O)ccn21` (stereo not drawn): 73.4 nM.
Same read-out and setting: with `Cc1ccc(C(c2ccc(C)cc2)N2CN(C(C)C)C(=O)c3c(O)c(=O)ccn32)cc1` the figure was 440 nM; with `C[C@@H](N1CN([C@H]2c3ccc(Cl)cc3CSc3ccccc32)n2ccc(=O)c(O)c2C1=O)C(F)(F)F`, 10.5 nM.
On the same count and under the same terms, with `C[C@@H](N1CN([C@@H]2c3ccccc3SCc3c(F)cccc32)n2ccc(=O)c(O)c2C1=O)C(F)(F)F` the figure was 3.85 nM; with `[2H]C([2H])([2H])C([2H])(N1CN(C2c3ccccc3CSc3ccccc32)n2ccc(=O)c(O)c2C1=O)C([2H])([2H])[2H]` (stereo not drawn), 11.7 nM.
As to `C[C@@H](N1CN([C@H]2c3cc(Cl)ccc3CSc3ccccc32)n2ccc(=O)c(O)c2C1=O)C(F)(F)F`, the EC50 is 4.21 nM.
On the same count and under the same terms, with `CC(CN(C)C)N1CN(C2c3ccccc3CSc3ccccc32)n2ccc(=O)c(O)c2C1=O` (stereo not drawn) the figure was 84.1 nM.
`C[C@@H](N1CN([C@H]2c3cc(F)ccc3CSc3ccccc32)n2ccc(=O)c(O)c2C1=O)C(F)(F)F`: the EC50 turned out to be 4.68 nM.
Take `C[C@@H](N1CN([C@H]2c3ccccc3SCc3cccc(Cl)c32)n2ccc(=O)c(O)c2C1=O)C(F)(F)F`: the EC50 was determined as 3.52 nM.

Tested on in a further data set: not listed separately
Description: Metabolic stability in rat liver microsomes assessed as compound remaining at 2 uM incubated for 30 mins. The class given is ADME, Microsome. The following applies: read-out: Stabilty. The method, boiled down: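 Compound at 2 μM was incubated with rat liver microsomes at 37 °C for 30 min. The read-out is % of compound remaining.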
On the technique in general: Liver microsomes are vesicles of endoplasmic reticulum, rich in cytochrome P450 enzymes.
Consider `C[C@@H](N1CN([C@H]2c3ccccc3CSc3ccc(F)cc32)n2ccc(=O)c(O)c2C1=O)C(F)(F)F`, for which the remaining at 0.5 h, 2 µM was 103%.
Same read-out and setting: with `CC(C)N1CN(C2c3ccccc3CSc3ccccc32)n2ccc(=O)c(O)c2C1=O` (racemic) the figure was 72.6%; with `C[C@H](N1CN([C@H]2c3ccccc3CSc3ccccc32)n2ccc(=O)c(O)c2C1=O)C(F)(F)F`, 79.8%.
The same measure, in the same setting: with `C[C@@H](N1CN([C@H]2c3ccccc3CSc3c(F)cccc32)n2ccc(=O)c(O)c2C1=O)C(F)(F)F` the figure was 95.6%; with `C[C@@H](N1CN([C@@H]2c3ccccc3SCc3c(Cl)cccc32)n2ccc(=O)c(O)c2C1=O)C(F)(F)F`, 102%.
The same measure, in the same setting: with `C[C@@H](N1CN([C@H]2c3ccccc3CSc3cc(F)ccc32)n2ccc(=O)c(O)c2C1=O)C(F)(F)F` the figure was 93.9%; with `C[C@@H](N1CN([C@H]2c3ccccc3CSc3ccccc32)n2ccc(=O)c(O)c2C1=O)C(F)(F)F`, 98.1%; with `C[C@@H](N1CN([C@H]2c3ccc(Cl)cc3CSc3ccccc32)n2ccc(=O)c(O)c2C1=O)C(F)(F)F`, 96.1%.
In the case of `C[C@@H](N1CN([C@@H]2c3ccccc3SCc3c(F)cccc32)n2ccc(=O)c(O)c2C1=O)C(F)(F)F`, the remaining at 0.5 h, 2 µM is 91.8%.
Same read-out and setting: the same measure for `[2H]C([2H])([2H])C([2H])(N1CN(C2c3ccccc3CSc3ccccc32)n2ccc(=O)c(O)c2C1=O)C([2H])([2H])[2H]` (stereo not drawn): 74.4%.
On the same count and under the same terms, with `C[C@@H](N1CN([C@H]2c3cc(Cl)ccc3CSc3ccccc32)n2ccc(=O)c(O)c2C1=O)C(F)(F)F` the figure was 94.1%.
Still for that read-out and setting: with `CC(CN(C)C)N1CN(C2c3ccccc3CSc3ccccc32)n2ccc(=O)c(O)c2C1=O` (stereo not drawn) the figure was 76.4%; with `C[C@@H](N1CN([C@H]2c3cc(F)ccc3CSc3ccccc32)n2ccc(=O)c(O)c2C1=O)C(F)(F)F`, 98.9%; with `C[C@@H](N1CN([C@H]2c3ccccc3SCc3cccc(Cl)c32)n2ccc(=O)c(O)c2C1=O)C(F)(F)F`, 93.3%.

Tested on in another data set: not listed separately
The experiment in a line: Clearance in iv dosed rat by LC/MS/MS analysis. The following applies: in vivo. The format is ADME, organism-based. In a few lines:
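Rats received a single intravenous dose, and plasma levels were quantified by LC/MS/MS to derive clearance. Values are the mean of duplicate experiments.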
With `C[C@@H](N1CN([C@H]2c3ccccc3CSc3ccc(F)cc32)n2ccc(=O)c(O)c2C1=O)C(F)(F)F`, the clearance is 15.4 mL/min/kg.
Still for that read-out and setting: the same measure for `CC(C)N1CN(C2c3ccccc3CSc3ccccc32)n2ccc(=O)c(O)c2C1=O` (racemic): 32.7 mL/min/kg.
Same read-out and setting: the same measure for `C[C@@H](N1CN([C@H]2c3ccccc3CSc3c(F)cccc32)n2ccc(=O)c(O)c2C1=O)C(F)(F)F`: 10.3 mL/min/kg; for `C[C@@H](N1CN([C@@H]2c3ccccc3SCc3c(Cl)cccc32)n2ccc(=O)c(O)c2C1=O)C(F)(F)F`: 7.36 mL/min/kg.
With `C[C@@H](N1CN([C@H]2c3ccccc3CSc3cc(F)ccc32)n2ccc(=O)c(O)c2C1=O)C(F)(F)F`, the clearance worked out at 13.4 mL/min/kg.
Same read-out and setting: with `C[C@@H](N1CN([C@H]2c3ccccc3CSc3ccccc32)n2ccc(=O)c(O)c2C1=O)C(F)(F)F` the figure was 15.8 mL/min/kg; with `C[C@@H](N1CN([C@H]2c3ccc(Cl)cc3CSc3ccccc32)n2ccc(=O)c(O)c2C1=O)C(F)(F)F`, 5.7 mL/min/kg.
Still for that read-out and setting: with `C[C@@H](N1CN([C@@H]2c3ccccc3SCc3c(F)cccc32)n2ccc(=O)c(O)c2C1=O)C(F)(F)F` the figure was 8.37 mL/min/kg; with `[2H]C([2H])([2H])C([2H])(N1CN(C2c3ccccc3CSc3ccccc32)n2ccc(=O)c(O)c2C1=O)C([2H])([2H])[2H]` (stereo not drawn), 39.1 mL/min/kg.
Same read-out and setting: with `C[C@@H](N1CN([C@H]2c3cc(Cl)ccc3CSc3ccccc32)n2ccc(=O)c(O)c2C1=O)C(F)(F)F` the figure was 12.4 mL/min/kg; with `CC(CN(C)C)N1CN(C2c3ccccc3CSc3ccccc32)n2ccc(=O)c(O)c2C1=O` (stereo not drawn), 98.7 mL/min/kg; with `C[C@@H](N1CN([C@H]2c3cc(F)ccc3CSc3ccccc32)n2ccc(=O)c(O)c2C1=O)C(F)(F)F`, 21.3 mL/min/kg.
`C[C@@H](N1CN([C@H]2c3ccccc3SCc3cccc(Cl)c32)n2ccc(=O)c(O)c2C1=O)C(F)(F)F` yielded a clearance of 19.6 mL/min/kg.

Tested on in a further data set: not listed separately
Description: Fraction unbound in rat serum. The class given is ADME, cell-free.
Conditions: not given
The method, boiled down:
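Free fraction was measured in the presence of rat serum. Values are the mean of duplicate experiments.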
As for `C[C@@H](N1CN([C@H]2c3ccccc3CSc3ccc(F)cc32)n2ccc(=O)c(O)c2C1=O)C(F)(F)F`, the fraction unbound was determined as 0.00975.
The same measure, in the same setting: with `CC(C)N1CN(C2c3ccccc3CSc3ccccc32)n2ccc(=O)c(O)c2C1=O` (racemic) the figure was 0.0768; with `C[C@@H](N1CN([C@H]2c3ccccc3CSc3c(F)cccc32)n2ccc(=O)c(O)c2C1=O)C(F)(F)F`, 0.00574.
For the compound `C[C@@H](N1CN([C@@H]2c3ccccc3SCc3c(Cl)cccc32)n2ccc(=O)c(O)c2C1=O)C(F)(F)F`, the fraction unbound turned out to be 0.00293.
For `C[C@@H](N1CN([C@H]2c3ccccc3CSc3cc(F)ccc32)n2ccc(=O)c(O)c2C1=O)C(F)(F)F`, the fraction unbound was 0.00807.
Still for that read-out and setting: with `C[C@@H](N1CN([C@H]2c3ccccc3CSc3ccccc32)n2ccc(=O)c(O)c2C1=O)C(F)(F)F` the figure was 0.0103; with `C[C@@H](N1CN([C@H]2c3ccc(Cl)cc3CSc3ccccc32)n2ccc(=O)c(O)c2C1=O)C(F)(F)F`, 0.00117.
On the same count and under the same terms, with `C[C@@H](N1CN([C@@H]2c3ccccc3SCc3c(F)cccc32)n2ccc(=O)c(O)c2C1=O)C(F)(F)F` the figure was 0.00978; with `[2H]C([2H])([2H])C([2H])(N1CN(C2c3ccccc3CSc3ccccc32)n2ccc(=O)c(O)c2C1=O)C([2H])([2H])[2H]` (stereo not drawn), 0.0601.
As to `C[C@@H](N1CN([C@H]2c3cc(Cl)ccc3CSc3ccccc32)n2ccc(=O)c(O)c2C1=O)C(F)(F)F`, the fraction unbound is 0.00514.
Still for that read-out and setting: with `C[C@@H](N1CN([C@H]2c3cc(F)ccc3CSc3ccccc32)n2ccc(=O)c(O)c2C1=O)C(F)(F)F` the figure was 0.0129.
The same measure, in the same setting: the same measure for `C[C@@H](N1CN([C@H]2c3ccccc3SCc3cccc(Cl)c32)n2ccc(=O)c(O)c2C1=O)C(F)(F)F`: 0.0179.
